Key:
[1] = test system: Mus musculus; experiment: Tumor uptake in C3H mice bearing RIF tumors, determined by in vivo reflectance spectroscopy following 5.0 umol/kg administration.; format: functional
Summary of the method: (§1)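 Photosensitizer given iv at 5.0 µmol/kg to C3H mice bearing RIF tumors, anesthetized with ketamine xylazine ip. Scattered-light spectrum from tissue was recorded before and after injection. The in vivo drug absorption was taken as the ratio of post- to pre-injection spectra. Tumor and skin were compared at 24 h postinjection.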

[2] = Partition coefficient (logP); format: physicochemical; settings: octanol/water
[3] = Tumor and skin uptake ratio of the compound; format: functional
Summary of the method: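 C3H mice bearing RIF tumors, anesthetized with ketamine xylazine ip; photosensitizer given iv at 5.0 µmol/kg. Uptake measured by in vivo reflectance spectroscopy: light scattered by tissue recorded before and after injection, and drug absorption taken as the postinjection/preinjection spectral ratio. Tumor versus skin uptake compared at 24 h postinjection.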

[4] = test system: Mus musculus; experiment: Skin uptake in C3H mice bearing RIF tumors, determined by in vivo reflectance spectroscopy following 5.0 umol/kg administration.; format: functional; summary of the method: as §1

Row | logP ([2]; read-out: logP) | logP [2] | SMILES | Tumor uptake [1] | Ratio [3] | Skin uptake [4]
1 | 8.79 | – | CCCCCCN1C(=O)c2c3nc(cc4nc(cc5[nH]c(cc6[nH]c2c(c6C)C1=O)c(CC)c5C)C(C(C)OCCC)=C4C)[C@@H](C)[C@@H]3CCC(=O)OC (stereo not given in full) | 13.8 µM | 2.19 | 6.29 µM
2 | – | 10.32 | CCCCCCOC(C)C1=C(C)c2cc3nc(c4c5[nH]c(cc6[nH]c(cc1n2)c(C)c6CC)c(C)c5C(=O)N(CCCCCC)C4=O)[C@@H](CCC(=O)OC)[C@@H]3C (stereo not given in full) | 7.3 µM | 3.17 | 2.3 µM
3 | – | 10.68 | CCCCCCCCCCOC(C)C1=C(C)c2cc3nc(c4c5[nH]c(cc6[nH]c(cc1n2)c(C)c6CC)c(C)c5C(=O)N(CCC)C4=O)[C@@H](CCC(=O)OC)[C@@H]3C (stereo not given in full) | 10.26 µM | 2.4 | 4.28 µM
4 | 8.79 | – | CCCCCCOC(C)C1=C(C)c2cc3nc(c4c5[nH]c(cc6[nH]c(cc1n2)c(C)c6CC)c(C)c5C(=O)N(CCC)C4=O)[C@@H](CCC(=O)OC)[C@@H]3C (stereo not given in full) | 4.95 µM | 3.34 | 1.48 µM
5 | 7.26 | – | CCCOC(C)C1=C(C)c2cc3nc(c4c5[nH]c(cc6[nH]c(cc1n2)c(C)c6CC)c(C)c5C(=O)N(CCC)C4=O)[C@@H](CCC(=O)OC)[C@@H]3C (stereo not given in full) | 10.5 µM | 2.19 | 4.8 µM
6 | 7.67 | – | CCCCCCOC(C)C1=C(C)c2cc3nc(c4c5[nH]c(cc6[nH]c(cc1n2)c(C)c6CC)c(C)c5C(=O)N(C)C4=O)[C@@H](CCC(=O)OC)[C@@H]3C (stereo not given in full) | 6.42 µM | 3.61 | 1.78 µM
7 | 7.82 | – | CCCCCCN1C(=O)c2c3nc(cc4nc(cc5[nH]c(cc6[nH]c2c(c6C)C1=O)c(CC)c5C)C(C(C)OC)=C4C)[C@@H](C)[C@@H]3CCC(=O)OC (stereo not given in full) | 10.1 µM | 2.24 | 4.5 µM
8 | – | 10.83 | CCCCCCCCCCN1C(=O)c2c3nc(cc4nc(cc5[nH]c(cc6[nH]c2c(c6C)C1=O)c(CC)c5C)C(C(C)OCCC)=C4C)[C@@H](C)[C@@H]3CCC(=O)OC (stereo not given in full) | 11.5 µM | 1.89 | 6.09 µM

More lines, now with the values behind:

Row | SMILES | logP ([2]; read-out: logP) | logP [2] | Tumor uptake [1] | Ratio [3] | Skin uptake [4]
9 | CCc1c(C)c2cc3[nH]c(cc4nc(c5c6nc(cc1[nH]2)C(C)=C6C(=O)N(C)C5=O)[C@@H](CCC(=O)OC)[C@@H]4C)c(C)c3C(C)OC (stereo not given in full) | 5.32 | – | 0.3 µM | 2.87 | 0.1 µM
10 | CCCCCCCCCCCCOC(C)C1=C(C)c2cc3nc(c4c5[nH]c(cc6[nH]c(cc1n2)c(C)c6CC)c(C)c5C(=O)N(C)C4=O)[C@@H](CCC(=O)OC)[C@@H]3C (stereo not given in full) | – | 10.73 | 6.21 µM | 3.57 | 1.74 µM
11 | CCCCCCCCCCCCN1C(=O)c2c3nc(cc4nc(cc5[nH]c(cc6[nH]c2c(c6C)C1=O)c(CC)c5C)C(C(C)OCCCCCC)=C4C)[C@@H](C)[C@@H]3CCC(=O)OC (stereo not given in full) | – | – | 4.77 µM | 2.39 | 2 µM
12 | CCCCCCCCCCCCOC(C)C1=C(C)c2cc3nc(c4c5[nH]c(cc6[nH]c(cc1n2)c(C)c6CC)c(C)c5C(=O)N(CCCCCC)C4=O)[C@@H](CCC(=O)OC)[C@@H]3C (stereo not given in full) | – | – | 9.4 µM | 2.19 | 4.3 µM
13 | CCCCCCCCCCCCOC(C)C1=C(C)c2cc3nc(c4c5[nH]c(cc6[nH]c(cc1n2)c(C)c6CC)c(C)c5C(=O)N(CCCCCCCCCCCC)C4=O)[C@@H](CCC(=O)OC)[C@@H]3C (stereo not given in full) | – | – | 5.04 µM | 1.87 | 2.7 µM
14 | CCCCCCCCCOC(C)C1=C(C)c2cc3nc(c4c5[nH]c(cc6[nH]c(cc1n2)c(C)c6CC)c(C)c5C(=O)N(CCCCCC)C4=O)[C@@H](CCC(=O)OC)[C@@H]3C (stereo not given in full) | – | 11.85 | 10.7 µM | 3.02 | 3.54 µM
15 | CCCCCCCCCCOC(C)C1=C(C)c2cc3nc(c4c5[nH]c(cc6[nH]c(cc1n2)c(C)c6CC)c(C)c5C(=O)N(CCCCCCCCCC)C4=O)[C@@H](CCC(=O)OC)[C@@H]3C (stereo not given in full) | – | – | 5.56 µM | 3.21 | 1.73 µM
16 | CCCCCCCCCCCCN1C(=O)c2c3nc(cc4nc(cc5[nH]c(cc6[nH]c2c(c6C)C1=O)c(CC)c5C)C(C(C)OC)=C4C)[C@@H](C)[C@@H]3CCC(=O)OC (stereo not given in full) | – | 10.88 | 15.48 µM | 2.67 | 5.8 µM
17 | CCCCCCCOC(C)C1=C(C)c2cc3nc(c4c5[nH]c(cc6[nH]c(cc1n2)c(C)c6CC)c(C)c5C(=O)N(CCCCCC)C4=O)[C@@H](CCC(=O)OC)[C@@H]3C (stereo not given in full) | – | – | 8.2 µM | 3.15 | 2.6 µM
18 | CCCCCCCCCCN1C(=O)c2c3nc(cc4nc(cc5[nH]c(cc6[nH]c2c(c6C)C1=O)c(CC)c5C)C(C(C)OCCCCCC)=C4C)[C@@H](C)[C@@H]3CCC(=O)OC (stereo not given in full) | – | – | 5.18 µM | 2.88 | 1.8 µM
19 | CCCCCCCN1C(=O)c2c3nc(cc4nc(cc5[nH]c(cc6[nH]c2c(c6C)C1=O)c(CC)c5C)C(C(C)OCCCCCC)=C4C)[C@@H](C)[C@@H]3CCC(=O)OC (stereo not given in full) | – | 10.83 | 8.04 µM | 2.73 | 2.95 µM

— ChEMBL document CHEMBL1134470, “Synthesis, photophysical properties, tumor uptake, and preliminary in vivo photosensitizing efficacy of a homologous series of 3-(1'-alkyloxy)ethyl-3-devinylpurpurin-18-N-alkylimides with variable lipophilicity” (J Med Chem, 2001)
